Measurements pooled from the literature.
Protocols differ between the studies behind these lines.
Target: Focal adhesion kinase 1 (PTK2, Homo sapiens, UniProt Q05397)

Cc1nn(C)cc1-c1nc2c(N3CCN(Cc4ccc(Cl)cc4)CC3)c(Cl)cnc2[nH]1 has a remaining binding of 95% (binding, competition with immobilised ligand; 1 µM).
The remaining binding of COc1ncccc1-c1cnn2ccc(N3CCN(C(=O)OC(C)C)CC3)nc12 is reported as 97% (binding, competition with immobilised ligand; 1 µM).
Nc1ncc(-c2nc(N3CCOCC3)nc(N3CCOCC3)n2)c(C(F)F)n1 has a remaining binding of 100% (binding, competition with immobilised ligand; 10 µM).
CC(C)(C)c1cc(C=C(C#N)C#N)cc(Br)c1O gave a remaining activity of 107% (enzyme activity, inhibitor; 0.5 µM).
Cn1cncc1[C@](O)(COc1ccc(C#N)cc1-c1ccc(OC(F)(F)F)cc1)c1ccc(C#N)cc1 has a remaining binding of 77% (cell-free assay, competition with immobilised ligand; 1 µM).
With O=c1[nH]c2ccccc2n1C1CCN(Cc2ccc(-c3[nH]c4cc5ncnc5cc4nc3-c3ccccc3)cc2)CC1 the remaining signal was 108% (cell-free assay; 0.5 µM).
For Cn1cc(-c2cccc(N3CCc4c(sc5c4CC(C)(C)C5)C3=O)c2CO)cc(Nc2ccncn2)c1=O, the inhibition was 3% (enzyme activity, inhibitor; 1 µM).
N#CC1(c2ccccn2)CCN(Cc2cc(C(=O)O)c(=O)n3ccccc23)CC1 has a remaining binding of 100% (cell-free assay, competition with immobilised ligand; 1 µM).
With Cn1cc(-c2cc(F)cc(N3CCn4c(cc5c4CCCC5)C3=O)c2CO)cc(Nc2ccc(N3CCN(C4COC4)CC3)cn2)c1=O the inhibition was 18% (enzyme activity, inhibitor; 0.1 µM).
With C#Cc1n[nH]c2c(-c3cn(C(C)c4ccccn4)c(=O)[nH]c3=O)cc(F)cc12 (stereo not shown) the inhibition was 5.6% (enzyme activity, inhibitor; 1 µM).
